According to ChEMBL document CHEMBL1165950, “Design and synthesis of new potent anticancer pyrazoles with high FLT3 kinase inhibitory selectivity” (Bioorg Med Chem, 2010):

How the values were obtained:
Format in all cases: functional
SK-OV-3 [1] = experiment: Cytotoxicity against human SKOV3 cells assessed as cell growth at 10 uM after 48 hrs by sulforhodamine B assay; conditions: SK-OV-3, 48 h, read-out: Activity
SK-OV-3 [2] = experiment: Growth inhibition of human SKOV3 cells after 48 hrs by sulforhodamine B assay; conditions: SK-OV-3, 48 h; for CC50: read-out: LC50 (the source's name)
Procedure, shortened: (§1)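 NCI 60-cell screen, five-dose mode. Cells grown in RPMI 1640 with 5% FBS and 2 mM L-glutamine and plated at 5000-40,000 cells/well according to doubling time. After 24 h preincubation, a Tz plate was TCA-fixed. Five concentrations (10-fold or 1/2 log dilutions) were applied for 48 h at 37 °C. SRB staining read at 515 nm. IC50 taken from [(Ti-Tz)/(C-Tz)]×100 = 50.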

NCI-H23 = experiment: Growth inhibition of human NCI-H23 cells after 48 hrs by sulforhodamine B assay; conditions: NCI-H23, 48 h; for CC50: read-out: LC50 (the source's name); procedure, shortened: as §1
MDA-MB-468 = experiment: Cytotoxicity against human MDA-MB-468 cells assessed as cell growth at 0.001 uM after 48 hrs by sulforhodamine B assay; conditions: MDA-MB-468, 48 h, read-out: Activity
SF-268 = experiment: Cytotoxicity against human SF268 cells assessed as cell growth at 10 uM after 48 hrs by sulforhodamine B assay; conditions: SF-268, 48 h, read-out: Activity
A498 [3] = experiment: Cytotoxicity against human A498 cells assessed as cell growth at 10 uM; conditions: read-out: Activity
Procedure, shortened: (§2)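 Single-dose NCI-60 screen at 10 µM. Cells were grown in RPMI 1640 with 5% FBS and 2 mM L-glutamine, then treated for 48 h at 37 °C. Protein was measured by SRB staining with absorbance at 515 nm. Percentage growth was recorded, and inhibition percentage was calculated as 100 minus growth percentage.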

OVCAR-4 = experiment: Cytotoxicity against human OVCAR4 cells assessed as cell growth at 10 uM; conditions: read-out: Activity
Procedure, shortened: (§3)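 NCI-60 screen: cells grown in RPMI 1640 with 5% FBS and 2 mM L-glutamine, plated at 5000–40,000 cells/well according to doubling time, and preincubated 24 h at 37 °C, 5% CO2. The single 10 µM dose (DMSO stock) was added, then incubated 48 h. Cells were TCA-fixed and stained with 0.4% SRB, read at 515 nm, and growth % calculated against time-zero and control plates.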

NCI-H322M = experiment: Cytotoxicity against human NCI-H322M cells assessed as cell growth at 0.001 uM after 48 hrs by sulforhodamine B assay; conditions: read-out: Activity
A498 [4] = experiment: Cytotoxicity against human A498 cells assessed as cell growth at 10 uM after 48 hrs by sulforhodamine B assay; conditions: A498, 48 h, read-out: Activity
Procedure, shortened: (§4)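 NCI-60 five-dose screen. Cells were grown in RPMI 1640 with 5% FBS and 2 mM L-glutamine, plated at 5000–40,000 cells/well and preincubated for 24 h. Time-zero plates were TCA-fixed. DMSO-solubilized drug was added at five concentrations (10-fold or ½-log serial dilutions) for 48 h at 37 °C, 5% CO2. Cells were TCA-fixed, stained with 0.4% SRB and read at 515 nm. Percent growth used time-zero, control and test absorbances.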

NCI-H460 = experiment: Cytotoxicity against human NCI-H460 cells assessed as cell growth at 0.01 uM after 48 hrs by sulforhodamine B assay; conditions: NCI-H460, 48 h, read-out: Activity
DU-145 [5] = experiment: Cytotoxicity against human DU145 cells assessed as cell growth at 1 uM after 48 hrs by sulforhodamine B assay; conditions: DU-145, 48 h, read-out: Activity
HT-29 = experiment: Cytotoxicity against human HT-29 cells assessed as cell growth at 1 uM after 48 hrs by sulforhodamine B assay; conditions: HT-29, 48 h, read-out: Activity
SK-MEL-5 = experiment: Cytotoxicity against human SK-MEL-5 cells assessed as cell growth at 10 uM after 48 hrs by sulforhodamine B assay; conditions: SK-MEL-5, 48 h, read-out: Activity
UACC-62 = experiment: Cytotoxicity against human UACC62 cells assessed as cell growth at 0.001 uM after 48 hrs by sulforhodamine B assay; conditions: UACC-62, 48 h, read-out: Activity
786-0 [6] = experiment: Cytotoxicity against human 786-0 cells assessed as cell growth at 0.01 uM after 48 hrs by sulforhodamine B assay; conditions: 786-0, 48 h, read-out: Activity; procedure, shortened: as §4
HOP-92 = experiment: Cytotoxicity against human HOP92 cells assessed as cell growth at 0.01 uM after 48 hrs by sulforhodamine B assay; conditions: HOP-92, 48 h, read-out: Activity
NCI-H522 [7] = experiment: Cytotoxicity against human NCI-H522 cells assessed as cell growth at 0.01 uM after 48 hrs by sulforhodamine B assay; conditions: NCI-H522, 48 h, read-out: Activity
NCI/ADR-RES = experiment: Cytotoxicity against human NCI/ADR-RES cells assessed as cell growth at 10 uM; conditions: read-out: Activity; procedure, shortened: as §3
DU-145 [8] = experiment: Cytotoxicity against human DU145 cells assessed as cell growth at 10 uM after 48 hrs by sulforhodamine B assay; conditions: DU-145, 48 h, read-out: Activity
UACC-257 = experiment: Growth inhibition of human UACC257 cells after 48 hrs by sulforhodamine B assay; conditions: UACC-257, 48 h; for CC50: read-out: LC50 (the source's name); procedure, shortened: as §1
SF-539 = experiment: Cytotoxicity against human SF539 cells assessed as cell growth at 10 uM; conditions: read-out: Activity; procedure, shortened: as §3
UO-31 = experiment: Cytotoxicity against human UO31 cells assessed as cell growth at 10 uM; conditions: read-out: Activity; procedure, shortened: as §3
HOP-62 = experiment: Cytotoxicity against human HOP62 cells assessed as cell growth at 10 uM; conditions: read-out: Activity; procedure, shortened: as §2
SNB-75 = experiment: Cytotoxicity against human SNB75 cells assessed as cell growth at 1 uM after 48 hrs by sulforhodamine B assay; conditions: SNB-75, 48 h, read-out: Activity
786-0 [9] = experiment: Cytotoxicity against human 786-0 cells assessed as cell growth at 100 nM after 48 hrs by sulforhodamine B assay; conditions: 786-0, 48 h, read-out: Activity; procedure, shortened: as §4
LOX IMVI = experiment: Cytotoxicity against human LOXIMVI cells assessed as cell growth at 1 uM after 48 hrs by sulforhodamine B assay; conditions: read-out: Activity
BT-549 = experiment: Cytotoxicity against human BT549 cells assessed as cell growth at 10 uM; conditions: read-out: Activity; procedure, shortened: as §2
NCI-H522 [10] = experiment: Growth inhibition of human NCI-H522 cells after 48 hrs by sulforhodamine B assay; conditions: NCI-H522, 48 h; for CC50: read-out: LC50 (the source's name); procedure, shortened: as §1

Compound | growth at 10 µM (SK-OV-3 [1]) [%] | GI50 (SK-OV-3 [2]) [µM] | TGI (SK-OV-3 [2]) [µM] | CC50 (SK-OV-3 [2]) [µM] | GI50 (NCI-H23) [µM] | TGI (NCI-H23) [µM] | CC50 (NCI-H23) [µM] | growth at 0.001 µM (MDA-MB-468) [%] | growth at 10 µM (SF-268) [%] | growth at 10 µM (A498 [3]) [%] | growth at 10 µM (OVCAR-4) [%] | growth at 0.001 µM (NCI-H322M) [%] | growth at 10 µM (A498 [4]) [%] | growth at 0.01 µM (NCI-H460) [%] | growth at 1 µM (DU-145 [5]) [%] | growth at 1 µM (HT-29) [%] | growth at 10 µM (SK-MEL-5) [%] | growth at 0.001 µM (UACC-62) [%] | growth at 0.01 µM (786-0 [6]) [%] | growth at 0.01 µM (HOP-92) [%] | also measured
Cc1cc(O)cc(-c2nn(CC#N)cc2-c2ccnc(-c3ccc(N(C)C)cc3)c2)c1 | -38 | 2.85 | 8.03 | > 100 | 4.48 | 24.8 | > 100 | 98 | -58 | 51.1 | 29.9 | 94 | -33 | 102 | -7 | 24 | -93 | 90 | 88 | 85 | growth at 0.01 µM (NCI-H522 [7]): 84%; growth at 10 µM (NCI/ADR-RES): 6.33%; growth at 10 µM (DU-145 [8]): -66%; GI50 (UACC-257): 4.35 µM; TGI (UACC-257): 35.6 µM; CC50 (UACC-257): > 100 µM; growth at 10 µM (SF-539): 21.7%; growth at 10 µM (UO-31): 52.4%; growth at 10 µM (HOP-62): 36.5%; growth at 1 µM (SNB-75): -22%; growth at 0.1 µM (786-0 [9]): 91%; growth at 1 µM (LOX IMVI): 29%; growth at 10 µM (BT-549): 31.8%; GI50 (NCI-H522 [10]): 1.93 µM; TGI (NCI-H522 [10]): 7.14 µM; CC50 (NCI-H522 [10]): 68.1 µM
COc1cc(C)cc(-c2nn(CC#N)cc2-c2ccnc(-c3ccc(N(C)C)cc3)c2)c1 | -40 | 0.304 | 0.882 | > 100 | 0.514 | > 100 | > 100 | 96 | -32 | 4.2 | 17.1 | 99 | -33 | 106 | -40 | -29 | -66 | 91 | 96 | 93 | growth at 0.01 µM (NCI-H522 [7]): 87%; growth at 10 µM (NCI/ADR-RES): -28%; growth at 10 µM (DU-145 [8]): -48%; GI50 (UACC-257): 0.448 µM; TGI (UACC-257): > 100 µM; CC50 (UACC-257): > 100 µM; growth at 10 µM (SF-539): -17.5%; growth at 10 µM (UO-31): 37.9%; growth at 10 µM (HOP-62): 18.9%; growth at 1 µM (SNB-75): -12%; growth at 0.1 µM (786-0 [9]): 22%; growth at 1 µM (LOX IMVI): 5%; growth at 10 µM (BT-549): -28.5%; GI50 (NCI-H522 [10]): 0.196 µM; TGI (NCI-H522 [10]): 0.492 µM; CC50 (NCI-H522 [10]): 3.24 µM
